Screening results (PubChem BioAssay)
PTEN del growth – PTEN-deleted cell growth suppression; HCT116 PTEN-null viability, CellTiter-Glo, 60 h; hits give low values; viability, % at 10 µM; 1.2% of 140,000 active; AID 827;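 active means viability at or below a set limit, 4 SD under the median of all tested compounds, cut at about 3.7% in these data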;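 further: PTEN knockout HCT116 line with beta catenin targeted HCT116 as companion control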
PMI act – increases human mannose-6-phosphate isomerase activity; purified human PMI, coupled resazurin fluorescence, 20 min; hits give high values; 1 = vehicle control, 0 substrate-free wells; activation factor at 20 µM; 0.005% of 190,000 active;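 active means activation factor of 2 or more at 20 µM, relative to plate controls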
Target sequence (P34949 whole entry, looked up): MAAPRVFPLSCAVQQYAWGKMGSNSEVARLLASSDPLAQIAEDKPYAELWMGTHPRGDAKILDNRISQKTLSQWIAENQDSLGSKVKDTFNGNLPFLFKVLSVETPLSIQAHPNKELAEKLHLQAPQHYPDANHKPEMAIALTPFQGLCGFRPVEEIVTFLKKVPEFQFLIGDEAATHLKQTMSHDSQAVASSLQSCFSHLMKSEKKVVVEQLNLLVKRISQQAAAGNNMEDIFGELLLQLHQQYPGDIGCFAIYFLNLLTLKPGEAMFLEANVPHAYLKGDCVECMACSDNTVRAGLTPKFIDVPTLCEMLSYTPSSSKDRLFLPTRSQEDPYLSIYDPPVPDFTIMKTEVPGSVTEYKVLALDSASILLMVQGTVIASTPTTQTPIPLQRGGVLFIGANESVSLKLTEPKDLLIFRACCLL
HCT116 bCat-KO – beta-catenin-lacking colon tumor cell growth suppression | HCT116 beta-catenin knockout viability, CellTiter-Glo, 60 h; hits give low values | viability, % at 10 µM | 1.5% of 140,000 active;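 active means viability at or under a set limit, the compound median less 4 SD, cut at about 6% in these data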;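 further: 0% = Hyamine 1622 control at 20 µM and 100% = untreated cell control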
PMI act hi M6P – activators of human phosphomannose isomerase at near-saturating mannose 6-phosphate | coupled PMI enzyme assay, resazurin fluorescence, 20 min; hits give high values; 1 = untreated enzyme, 0 = substrate-free blank | activation factor at 20 µM | 0.34% of 190,000 active | AID 1216;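 active means activation factor of 2 or more at 20 µM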
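Test system: human phosphomannose isomerase with PGI, G6PDH, diaphorase coupling enzymes / Doses: 20 µM compound, 1% DMSO / Times: enzyme reaction with compound 20 min at room temperature / Measured by: Diaphorase-driven resazurin-to-resorufin fluorescence, excitation 544, emission 590 nm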
L major viab – inhibitors of Leishmania major promastigote growth | AID 1063 | 9% of 200,000 active | inhibition, % at 10 µM | Leishmania major promastigotes, resazurin fluorescence viability; in the data active means inhibition above about 50%;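 further: promastigotes grown with compound for 44 hours at 28 °C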
* marks the source's active call; other numbers are inactive results; · = no result given. Hits are enriched below; roughly 9.6% of the tested compounds scored in any of these assays.

SMILES	PTEN del growth	PMI act	HCT116 bCat-KO	PMI act hi M6P	L major viab
Cc1cc(C)n(-c2c(F)c(F)c(CO)c(F)c2F)n1	96.6	0.9	88.8	1.2	4.3
CC/C(O)=C1\C(=O)CC(c2ccccc2)CC1=NC(C)C (configuration not stated)	78.6	1	88.9	1	59.2*
Cc1ccccc1N/C(SCc1cccc(Br)c1)=C(/C#N)C(N)=O	79.6	0.8	91.3	1	22.2
COc1ccc(NC(=O)N2CCCCC2c2cccnc2)cc1 (configuration not stated)	96.6	0.9	96.1	0.9	85.3*
COC(=O)c1cc2sc(Cl)cc2n1CC(=O)NCCC(C)C	86.7	0.8	93.5	0.9	-2.3
Clc1cccc(Cl)c1COn1nnc2ccccc21	18.7	1.1	13.8	1	-1.9
O=C(Nc1nc2ccccc2n1CCN1CCOCC1)c1ccc(COc2ccccc2Br)o1	·	1	·	1.1	54.6*
COc1cc(C(C)=O)ccc1OCCN1CCC(Cc2ccccc2)CC1	·	1.2	·	1.1	89.8*
Cc1nn(C)cc1C(C(=O)NC1CCCCC1)N(C(=O)Cc1cccs1)c1ccc(Cl)cc1 (configuration not stated)	68.4	1	76.1	1	85.1*
Cc1ccc(NC(=O)CSc2nc3ccccc3c(=O)n2CCCC(=O)NCCCN2CCOCC2)cc1	·	1.1	·	1.1	0.9
Cc1sc2nc(-c3cccnc3)nc(Cl)c2c1-c1ccccc1	86.9	1	89.9	1	61.0*
COc1cc(/C=N/N=C(N)N)ccc1OCc1ccc(Cl)cc1	·	0.9	·	1	100.5*
CC(Sc1nc(-c2ccc(F)cc2)cs1)C(=O)Nc1ccc(Cl)cn1 (configuration not stated)	80.2	0.8	83.3	0.9	61.1*
CCOC(=O)c1ccc(NC(=O)CSc2nnc(NC(=O)c3ccc(S(=O)(=O)N4CCOCC4)cc3)s2)cc1	95.3	1.2	91.0	1.3	90.5*
FC(F)Oc1ccc(NC(=S)NCC2COc3ccccc3O2)cc1 (configuration not stated)	102.2	0.9	98.6	1	-2.2
COc1ccc(CCN(C(=O)c2cccc(F)c2)C2CC(=O)N(c3ccccc3)C2=O)cc1 (configuration not stated)	88.2	1	88.4	1	-2.1
Cc1ccc2nc(SCC(=O)Nc3cc(C(F)(F)F)ccc3N3CCOCC3)[nH]c2c1	13.2	0.9	9.7	1	53.3*
O=C(CC1S/C(=N\S(=O)(=O)c2ccccc2)N(c2ccccc2)C1=O)Nc1ccc(F)cc1 (configuration not stated)	97.0	0.9	97.5	1	-6.8
O=C(CNC(=O)C12CC3CC(CC(C3)C1)C2)N1CCN(S(=O)(=O)/C=C/c2ccccc2)CC1	59.0	0.8	47.8	0.8	-3.1
Cc1cc(Nc2ccc(Br)cc2F)n2nc(C)nc2n1	88.3	1.2	89.6	1.1	-14.5
O=C(O)c1c2c(nc3ccc(S(=O)(=O)N4CCC(C(=O)NC5CCCCCC5)CC4)cc13)CCCC2	·	1.2	·	0.9	8.7
CC(C)NC(=O)NC(=O)COC(=O)c1ccccc1Oc1ccccc1	91.5	0.9	109.6	0.9	18.8
CCOc1c(OC(C)=O)ccc(/C=C/c2ccc3cccc(OC(C)=O)c3n2)c1[N+](=O)[O-]	3.2*	1	1.5*	0.8	31.8
COc1ccc2c(c1)[nH]c(=O)c1sc3ccccc3c12	9.3	1	5.1*	1	-0.7
COCCCNC(=S)NCCCNc1nc2cc3c(cc2cc1C#N)OCO3	89.1	1.4	105.3	2.1*	-6.2
SMILES	PTEN del growth	PMI act	HCT116 bCat-KO	PMI act hi M6P	L major viab
Cc1nc2cc(-c3cccc(F)c3)nn2c(C)c1CCC(=O)NC(C)c1ccc2c(c1)OCCO2 (configuration not stated)	76.2	1	83.9	1.1	96.7*
CCOC(=O)C1CCCN(C2CCN(Cc3nc(-c4ccccc4)no3)CC2)C1 (configuration not stated)	·	1	·	1	73.2*
O=S(=O)(c1ccc(Cl)s1)N1CCN(C/C=C/c2ccccc2)CC1	78.8	0.8	74.6	0.9	82.8*
CCCCOc1ccc(CSCCN=C(N)N)cc1	·	0.9	·	0.9	97.3*
C=CCn1c(SC(C)CC)nc(O)cc1=O (configuration not stated)	96.3	1.1	92.0	1.1	-9.1
COC(=O)c1cc(=O)n(-c2ccccc2)c(=Nc2ccccc2)s1	25.3	1.1	25.8	1.1	87.0*
Cc1noc(C)c1COc1cccc(C(=O)NC(C)(C)C)c1	·	1.1	·	1.1	-1.3
COc1ccc(CNC(=O)C2CCCN2S(=O)(=O)c2ccc(F)cc2)cc1 (configuration not stated)	·	1	·	1.1	-3.8
COC(=O)c1cc([N+](=O)[O-])c(-n2cncn2)c([N+](=O)[O-])c1	·	·	·	·	1.8
COc1ccc(Nc2ccnc3ccccc23)cc1	46.5	1	58.2	1.1	100.6*
COc1cc(OC)c(C(=O)CCCN2CCCC2)c(OC)c1	93.0	1.1	93.3	1	3.3
Cc1ccc(NCCC#N)cc1C	95.5	1.1	92.3	1	50.1*
CC(=O)Nc1ccc(N(CC(O)Cn2c3ccccc3c3ccccc32)S(=O)(=O)c2ccc(C)cc2)cc1 (configuration not stated)	31.3	1	43.4	1	61.8*
O=C(CC1C(=O)NCCN1CC1CCCCC1)NCCc1ccc(F)cc1 (configuration not stated)	·	·	·	·	-3.9
CC1CCc2nc3ccccc3c(C(=O)OCC(=O)N3CCc4ccccc43)c2C1 (configuration not stated)	77.0	0.9	77.3	0.9	4.1
COc1ccc(NC(=S)N(CCCN2CCCC2)Cc2cccn2Cc2ccc(Cl)cc2)cc1Cl	·	1	·	1.1	100.5*
Cc1cccc(NC(=O)NC(C)CCc2ccccc2)c1 (configuration not stated)	72.0	0.9	72.4	0.9	4.8
O=C(NNC(=O)C(c1ccccc1)c1ccccc1)c1ccccn1	5.8	0.9	4.8*	1	98.8*
CC(C)c1ccccc1NC(=S)NC1CCN(Cc2ccccc2)CC1	59.6	1	67.3	1.1	74.4*
CC(NCc1cc(Br)ccc1OCC(=O)NCc1ccccc1)c1ccccc1 (configuration not stated)	·	0.9	·	0.9	97.6*
CN1CCN(c2ccccc2NC(=O)c2cccc(OCc3ccccc3)c2)CC1	35.1	1	26.7	1	29.8
COc1ccc(C2=NNC(c3cccs3)=Nc3ccc(OC)cc32)cc1	87.0	0.9	88.8	0.9	9.9
CCOC(=O)c1c(C2CC2)csc1NC(=O)COC(=O)c1ccc[n+]([O-])c1	87.4	0.9	94.2	1	-1.1
O=C1NC(c2ccc3c(c2)OCO3)Nc2ccccc21 (configuration not stated)	27.8	1	27.1	1	0.8
Cc1ccc(NC(=O)C(Cc2ccccc2)NC(=O)OCc2ccccc2)cc1C (configuration not stated)	70.9	1	86.4	1	-4.5
CC(=O)Nc1cccc(C(=O)/C=C/c2ccc(F)cc2)c1	·	1	·	1	100.2*
O=C(Nc1cccc(Cl)c1Cl)c1cc(S(=O)(=O)NCCc2ccccc2)ccc1F	92.6	1	92.9	1	-6.4
